Usually MIC90 stands for an inhibitory concentration at the 90% level, which refers to growth in some studies and to a panel of isolates in others.

We go through twelve molecules from ChEMBL document CHEMBL1154956, “Stereospecific synthesis of oximes and oxime ethers of 3-azabicycles: A SAR study towards antimicrobial agents” (2010).

Values after ≈ are worked out from the molar mass of the structure shown.

Assay type in all cases: functional
Experiment [1] concerns Bacillus subtilis. The experiment can be described thus: Antibacterial activity against Bacillus subtilis by NCCLS broth microdilution method. In general terms: Broth dilution looks for growth in wells or tubes with falling amounts of substance.
Experiment [2] deals with Staphylococcus aureus. Briefly: Antibacterial activity against Staphylococcus aureus by NCCLS broth microdilution method.
Experiment [3] concerns Klebsiella pneumoniae. The experiment can be described thus: Antibacterial activity against Klebsiella pneumoniae by NCCLS broth microdilution method.
The subject of experiment [4] is Pseudomonas aeruginosa. Briefly: Antibacterial activity against Pseudomonas aeruginosa by NCCLS broth microdilution method.
Experiment [5] concerns Candida albicans. The experiment can be described thus: Antifungal activity against Candida albicans by NCCLS broth microdilution method. Summed up:
(§1)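 MIC90 was taken as the lowest concentration that inhibited 90% of pathogen growth after incubation, reported in μg/mL. Broth dilution followed the NCCLS reference standards: M27-A for yeasts and the proposed standard for conidium-forming filamentous fungi. Fluconazole was the reference drug.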

Experiment [6] has as its system Candida parapsilosis. Briefly: Antifungal activity against Candida parapsilosis by NCCLS broth microdilution method. Summed up: as §1
The subject of experiment [7] is Aspergillus niger. The experiment can be described thus: Antifungal activity against Aspergillus niger by NCCLS broth microdilution method. An outline of the steps:
as §1

Experiment [8] concerns Cryptococcus neoformans. The experiment can be described thus: Antifungal activity against Cryptococcus neoformans by NCCLS broth microdilution method. An outline of the steps:
as §1

[9] abbreviates: Bacillus subtilis, read-out: MIC90.
Where [10] appears, read: Staphylococcus aureus, read-out: MIC90.
[11] abbreviates: Klebsiella pneumoniae, read-out: MIC90.
Setting [12] is: Lodderomyces parapsilosis, read-out: MIC90.
[13] abbreviates: Cryptococcus neoformans, read-out: MIC90.
Where [14] appears, read: Pseudomonas aeruginosa, read-out: MIC90.
Where [15] appears, read: Candida albicans, read-out: MIC90.
[16] abbreviates: Aspergillus niger, read-out: MIC90.

For the molecule `CC1CC2C(=NO)C(C1)C(c1ccccc1Cl)NC2c1ccccc1Cl` (stereo in doubt; 52a), the MIC90 came out at 32 µg/mL (≈ 82.2 µM) in experiment [1] (setting [9]); 16 µg/mL (≈ 41.1 µM) in experiment [2] (setting [10]); 32 µg/mL (≈ 82.2 µM) in experiment [3] (setting [11]); 32 µg/mL (≈ 82.2 µM) in experiment [4]; 16 µg/mL (≈ 41.1 µM) in experiment [5]; 32 µg/mL (≈ 82.2 µM) in experiment [6] (setting [12]). For the same molecule, the MIC90 in experiment [7] was greater than 128 µg/mL; in experiment [8] (setting [13]), 32 µg/mL (≈ 82.2 µM).

With `CO/N=C1\C2CCCC1(C)C(c1ccc(Cl)cc1)NC2c1ccc(Cl)cc1` (configuration not stated), the MIC90 was 64 µg/mL (≈ 159 µM) in experiment [1] (setting [9]); 32 µg/mL (≈ 79.3 µM) in experiment [2] (setting [10]); 16 µg/mL (≈ 39.7 µM) in experiment [3] (setting [11]); 64 µg/mL (≈ 159 µM) in experiment [4] (setting [14]); 16 µg/mL (≈ 39.7 µM) in experiment [5] (setting [15]); 16 µg/mL (≈ 39.7 µM) in experiment [6] (setting [12]). The MIC90 in experiment [7] (setting [16]) and in experiment [8] (setting [13]) was 8 µg/mL (≈ 19.8 µM) in each case.

For `CON=C1C2CC(C)CC1C(c1ccccc1F)NC2c1ccccc1F` (stereo in doubt; 55b), the MIC90 in experiment [1] turned out to be 8 µg/mL (≈ 21.6 µM); in experiment [2], 16 µg/mL (≈ 43.2 µM); in experiment [3], 16 µg/mL (≈ 43.2 µM); in experiment [4], 32 µg/mL (≈ 86.4 µM); in experiment [5], 2 µg/mL (≈ 5.4 µM); in experiment [6] it was 2 µg/mL (≈ 5.4 µM). Besides, the MIC90 in experiment [7] amounted to 2 µg/mL (≈ 5.4 µM); in experiment [8] it was 4 µg/mL (≈ 10.8 µM).

Turning to `CC1CC2C(=NO)C(C1)C(c1cccc(Cl)c1)NC2c1cccc(Cl)c1` (configuration not stated), the MIC90 in experiment [1] (setting [9]) was found to be 32 µg/mL (≈ 82.2 µM); in experiment [2] (setting [10]), 64 µg/mL (≈ 164 µM); in experiment [3] (setting [11]), 32 µg/mL (≈ 82.2 µM); in experiment [4] (setting [14]), 64 µg/mL (≈ 164 µM); in experiment [5] (setting [15]) it was 64 µg/mL (≈ 164 µM); in experiment [6] (setting [12]), 128 µg/mL (≈ 329 µM). The MIC90 in experiment [7] (setting [16]) is 64 µg/mL (≈ 164 µM); in experiment [8] (setting [13]), greater than 128 µg/mL.

As for `CC12CCCC(/C1=N\O)C(c1ccc(Br)cc1)NC2c1ccc(Br)cc1` (configuration not stated), the MIC90 in experiment [1] (setting [9]) is greater than 128 µg/mL; in experiment [2] (setting [10]), 64 µg/mL (≈ 134 µM); in experiment [3] (setting [11]) it was greater than 128 µg/mL; in experiment [4] (setting [14]), greater than 128 µg/mL; in experiment [5] (setting [15]), greater than 128 µg/mL; in experiment [6] (setting [12]) it was greater than 128 µg/mL. Besides, the MIC90 in experiment [7] (setting [16]) and in experiment [8] (setting [13]) was 128 µg/mL (≈ 268 µM) throughout.

For `CC1CC2C(=NO)C(C1)C(c1ccc(F)cc1)NC2c1ccc(F)cc1` (configuration not stated), the MIC90 in experiment [1] (setting [9]) came out at 64 µg/mL (≈ 180 µM); in experiment [2] (setting [10]), 8 µg/mL (≈ 22.4 µM); in experiment [3] (setting [11]), 32 µg/mL (≈ 89.8 µM); in experiment [4] (setting [14]) it was 64 µg/mL (≈ 180 µM); in experiment [5] (setting [15]), 32 µg/mL (≈ 89.8 µM); in experiment [6] (setting [12]) it was 64 µg/mL (≈ 180 µM). In addition, the MIC90 in experiment [7] (setting [16]) turned out to be 64 µg/mL (≈ 180 µM); in experiment [8] (setting [13]), 32 µg/mL (≈ 89.8 µM).

Turning to `OC(Cn1cncn1)(Cn1cncn1)c1ccc(F)cc1F` [FLUCONAZOLE], the MIC90 in experiment [5] (setting [15]) amounted to 1 µg/mL (≈ 3.27 µM); in experiment [6] (setting [12]), 2 µg/mL (≈ 6.53 µM); in experiment [7] (setting [16]) it was 4 µg/mL (≈ 13.1 µM); in experiment [8] (setting [13]), 2 µg/mL (≈ 6.53 µM).

For `CON=C1C2CC(C)CC1C(c1ccccc1Cl)NC2c1ccccc1Cl` (stereo in doubt; 58b), the MIC90 was 32 µg/mL (≈ 79.3 µM) in experiment [1]; 8 µg/mL (≈ 19.8 µM) in experiment [2]; 16 µg/mL (≈ 39.7 µM) in experiment [3]; 16 µg/mL (≈ 39.7 µM) in experiment [4]; 4 µg/mL (≈ 9.92 µM) in experiment [5]; 4 µg/mL (≈ 9.92 µM) in experiment [6]. Besides, the MIC90 in experiment [7] and in experiment [8] was 2 µg/mL (≈ 4.96 µM) in each case.

For the molecule `CC12CCCC(/C1=N\O)C(c1ccccc1Br)NC2c1ccccc1Br` (configuration not stated), the MIC90 in experiment [1] (setting [9]) was 128 µg/mL (≈ 268 µM); in experiment [2] (setting [10]), 64 µg/mL (≈ 134 µM); in experiment [3] (setting [11]), 128 µg/mL (≈ 268 µM); in experiment [4] (setting [14]) it was greater than 128 µg/mL; in experiment [5] (setting [15]) it was 64 µg/mL (≈ 134 µM); in experiment [6] (setting [12]), 64 µg/mL (≈ 134 µM). For the same molecule, the MIC90 was 128 µg/mL (≈ 268 µM) in experiment [7] (setting [16]) and greater than 128 µg/mL in experiment [8] (setting [13]).

Take `CC12CCCC(/C1=N\O)C(c1ccccc1F)NC2c1ccccc1F` (configuration not stated): the MIC90 in experiment [1] (setting [9]) was 32 µg/mL (≈ 89.8 µM); in experiment [2] (setting [10]), 8 µg/mL (≈ 22.4 µM); in experiment [3] (setting [11]) it was 16 µg/mL (≈ 44.9 µM); in experiment [4] (setting [14]) it was 32 µg/mL (≈ 89.8 µM); in experiment [5] (setting [15]), 8 µg/mL (≈ 22.4 µM); in experiment [6] (setting [12]), 8 µg/mL (≈ 22.4 µM). Moreover, the MIC90 in experiment [7] (setting [16]) and in experiment [8] (setting [13]) was 64 µg/mL (≈ 180 µM) each time.

On to `CC12CCCC(/C1=N\O)C(c1ccc(F)cc1)NC2c1ccc(F)cc1` (configuration not stated), for which the MIC90 in experiment [1] (setting [9]) worked out at 64 µg/mL (≈ 180 µM); in experiment [2] (setting [10]) it was 16 µg/mL (≈ 44.9 µM); in experiment [3] (setting [11]), 32 µg/mL (≈ 89.8 µM); in experiment [4] (setting [14]) it was 64 µg/mL (≈ 180 µM); in experiment [5] (setting [15]), 16 µg/mL (≈ 44.9 µM); in experiment [6] (setting [12]), 32 µg/mL (≈ 89.8 µM). Also, the MIC90 in experiment [7] (setting [16]) came out at 64 µg/mL (≈ 180 µM); in experiment [8] (setting [13]), 32 µg/mL (≈ 89.8 µM).

Regarding `CC1CC2C(=NO)C(C1)C(c1ccccc1F)NC2c1ccccc1F` (stereo in doubt; 49b), the MIC90 in experiment [1] came to 32 µg/mL (≈ 89.8 µM); in experiment [2], 32 µg/mL (≈ 89.8 µM); in experiment [3] it was 64 µg/mL (≈ 180 µM); in experiment [4], 128 µg/mL (≈ 359 µM); in experiment [5] it was 16 µg/mL (≈ 44.9 µM); in experiment [6] it was 32 µg/mL (≈ 89.8 µM). In addition, the figures for the MIC90 in experiment [7] and in experiment [8] were 4 µg/mL (≈ 11.2 µM) and 16 µg/mL (≈ 44.9 µM), respectively.
